DNA FID counter = fluorescent intercalator displacement, NS3 helicase counter-screen; 290,000 compounds, 0.17% hits; DNA fluorescent intercalator displacement, fluorescence; inhibition, % at 7.9 µM; in the data active means inhibition above about 37%;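 further: 0% = vehicle and 100% = reference compound; higher means more ethidium bromide displaced from hairpin DNA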
IMP-1 inh = blocks Pseudomonas aeruginosa IMP-1 metallo-beta-lactamase | inhibition, % at 5.6 µM | 290,000 compounds, 0.45% hits | purified IMP-1, nitrocefin hydrolysis, epi-absorbance fluorescence;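 active means inhibition above the mean plus 3 SD of all compounds in the same screening run, cut at about 4.5% in these data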;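 further: 0% = IMP-1 with DMSO and 100% = DMSO wells lacking enzyme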
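Assay system: purified IMP-1; Quantity: IMP-1 0.2 nM before substrate addition; Medium: HEPES buffer pH 7.1 with ZnSO4 and Brij 35; Incubation: 15 min enzyme–compound preincubation, then 25 min nitrocefin reaction, 25 °C; Signal: fluorescence quenching readout, ex 480/em 530 nm; Controls: DMSO with and without IMP-1; Repeats: singlicate testing.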
PvdQ acylase = P. aeruginosa PvdQ acylase inhibition | purified PvdQ acylase, fluorescence plate reader | inhibition, % at 10 µM | 340,000 compounds, 0.063% hits | AID 488965; in the data active means inhibition above about 30%, passing the limit was not always enough;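 further: 0% = vehicle neutral wells and 100% = reference inhibitor wells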
VIM-2 inhibitor = blocks Pseudomonas aeruginosa VIM-2 metallo-beta-lactamase | purified VIM-2, nitrocefin hydrolysis, epi-absorbance fluorescence | inhibition, % at 5.6 µM | 290,000 compounds, 0.89% hits;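 active means inhibition above the mean of all tested compounds plus 3 SD, cutoff set per screening run, cut at about 7.5% in these data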;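 further: red hydrolysis product quenches plate fluorescence so inhibitors raise well fluorescence; 0% = enzyme with DMSO and 100% = DMSO without enzyme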
RAD54 inh = blocks human RAD54 Holliday junction branch migration | FAM/BHQ fluorescence | inhibition, % at 10.4 µM | 360,000 compounds, 0.14% hits | AID 602329;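 active means mean normalized replicate activity at least 40 and at least half of replicates scoring 40 or more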;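 further: 0% = median of neutral control wells and 100% = median of positive control wells; inhibitors cause a drop in the FAM fluorescence signal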
Target sequence (Q92698 whole entry, looked up): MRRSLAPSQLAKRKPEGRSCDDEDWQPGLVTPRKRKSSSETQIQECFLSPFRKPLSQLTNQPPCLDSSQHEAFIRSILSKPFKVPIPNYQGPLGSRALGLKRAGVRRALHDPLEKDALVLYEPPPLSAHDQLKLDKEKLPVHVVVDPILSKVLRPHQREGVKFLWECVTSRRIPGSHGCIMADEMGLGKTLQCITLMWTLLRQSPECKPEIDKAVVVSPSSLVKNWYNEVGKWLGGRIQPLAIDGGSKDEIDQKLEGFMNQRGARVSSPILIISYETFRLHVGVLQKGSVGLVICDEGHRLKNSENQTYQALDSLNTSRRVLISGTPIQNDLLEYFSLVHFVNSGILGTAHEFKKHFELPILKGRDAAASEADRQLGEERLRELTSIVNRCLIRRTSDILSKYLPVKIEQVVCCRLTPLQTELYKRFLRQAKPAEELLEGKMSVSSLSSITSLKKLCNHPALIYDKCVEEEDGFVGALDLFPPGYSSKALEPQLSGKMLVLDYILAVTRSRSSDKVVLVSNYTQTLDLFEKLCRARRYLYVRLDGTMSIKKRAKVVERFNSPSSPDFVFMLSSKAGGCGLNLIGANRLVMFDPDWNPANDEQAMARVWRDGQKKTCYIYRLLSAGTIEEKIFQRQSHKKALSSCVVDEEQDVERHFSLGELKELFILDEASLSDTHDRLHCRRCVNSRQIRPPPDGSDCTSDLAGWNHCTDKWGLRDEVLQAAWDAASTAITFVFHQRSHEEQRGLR
Starred values were filed as active, the others as inactive; . = no result given. Rows were chosen to be rich in hits. Some 1% of all compounds tested hit in one or more screens of this group.

SMILES	DNA FID counter	IMP-1 inh	PvdQ acylase	VIM-2 inhibitor	RAD54 inh
COc1cccc(C(=O)Nc2ccc3c(c2)OC[C@@H](C)N(C(=O)C2CCOCC2)C[C@@H](C)[C@H](OC)CN(C)C3=O)c1	.	.	.	.	-9.7
C[C@H](CO)N1C[C@H](C)[C@@H](CN(C)Cc2ccc(Oc3ccccc3)cc2)Oc2ccc(NC(=O)Nc3cccc4ccccc34)cc2C1=O	.	.	.	.	-7.7
CCCn1c(C)nc2c(c1=O)c1nc3ccccc3nc1n2CCC1=CCCCC1	-20.5	-1.7	-0.6	8.3*	6.3
Cc1nn(-c2ccccc2)c2c1c(C)c(CCC(=O)N1CCOCC1)c(=O)n2C	-44.4	-1.6	-10.9	10.4*	-3.4
Cc1sc2nc3ccc(NCc4ccco4)nn3c(=O)c2c1C	-0.5	6.2*	-10.0	3.8	.
CCCNC(=O)N1C[C@H](C)[C@@H](OC)CN(C)C(=O)c2cc(NC(=O)CCC)ccc2OC[C@@H]1C	.	.	.	.	-7.9
CCOc1ccc2nc(Nc3nc(CSc4nnnn4-c4ccccc4)cc(=O)[nH]3)nc(C)c2c1	1.3	-1.4	-7.8	0.7	-5.1
CNC(=O)c1c(NC(=O)c2cccc(C)c2)sc2c1CCC2	-5.5	4.7*	-7.0	2.2	6.9
N=c1c(C(=O)NC2CCCC2)cc2c(=O)n3ccccc3nc2n1CCCN1CCOCC1	19.4	-4.4	-12.5	2.3	6.6
NC(=S)Nc1ccc(Oc2ccc(NC(N)=S)cc2)cc1	-5.8	14.6*	8.7	-1.5	8.8
Cc1ccc(C23CC4CC(CC(NC(=O)NCCN(C)C)(C4)C2)C3)cc1	11.6	-4.9	-10.0	-1.2	15.5
CCNC(=O)NC(=O)COC(=O)c1ccccc1SCC(=O)NC(=O)NCC	-15.3	3.8	-29.9	11.0*	-9.2
S=c1[nH]nc(-c2ccco2)n1/N=C/c1cccc(Cl)c1	-10.5	-3.9	-13.6	9.1*	.
O=C(C[C@H]1CC[C@@H]2[C@H](COC[C@H](O)CN2Cc2cccc(F)c2)O1)NCc1ccncc1	.	.	.	.	4.2
C[C@@H]1CN([C@H](C)CO)C(=O)c2cc(NC(=O)Nc3ccc4c(c3)OCO4)ccc2O[C@@H]1CN(C)Cc1ccccc1	.	.	.	.	-13.4
CCCn1c(SCC(=O)Nc2nnc(C)s2)nnc1C1CC1	-23.4	-2.2	-15.6	7.8*	-5.2
CCc1cc(=O)oc2cc(OCC(=O)NCCCN3CCCC3=O)c(Cl)cc12	-37.4	-1.9	-5.6	0.3	1.1
O=C(Nc1cccc2c1C(=O)NC2=O)c1cccc(N2C(=O)CCC2=O)c1	-2.6	8.8*	7.7	0.9	.
Cc1c(-n2c(SCC(=O)O)nnc2-c2ccccc2Br)c(=O)n(-c2ccccc2)n1C	-17.2	-2.7	-2.9	12.2*	-1.0
CN(C)CCCNCCCNC(=O)/C=N/O	5.6	4.6*	-8.0	-1.3	-4.1
CCCNc1nc2ccccc2n2c(C)nnc12	-12.3	-5.7	0.4	11.1*	-0.6
Cc1noc(C)c1S(=O)(=O)N(C)C[C@@H]1Oc2ccc(NC(=O)Cc3ccccc3)cc2CC(=O)N([C@@H](C)CO)C[C@H]1C	.	.	.	.	-0.5
O=C(N/N=C/c1ccccc1F)c1cc2c(ccc3ccccc32)o1	-15.2	5.0*	-15.6	-1.3	-2.7
Cc1occc1-c1n[nH]c(=S)n1-c1ccccc1	-0.1	-5.3	-17.5	8.7*	10.6
CCOc1ccc(CN(C)CC(=O)Nc2ccc3c(c2)CCC3)cc1OC	8.9	-4.7	-7.6	-6.7	0.9
SMILES	DNA FID counter	IMP-1 inh	PvdQ acylase	VIM-2 inhibitor	RAD54 inh
CN(C)CCNC(=O)COc1ccc(C23CC4CC(CC(C4)C2)C3)cc1	38.0*	-0.8	-13.1	1.5	.
O=c1nc2ccc(Cl)cn2c2ccc(S(=O)(=O)N3CCOCC3)cc12	-14.9	-1.6	-19.8	11.2*	6.8
O=[N+]([O-])c1ccc(C2=NN(c3ccccc3)C(c3ccco3)C2)cc1 (stereo not given)	-10.6	6.6*	-9.3	2.9	.
COc1ccc(N=Nc2cc(OC)c(N)cc2OC)cc1	.	.	-7.0	.	-1.6
CCc1nc(SCC(=O)O)c2c3c(sc2n1)COC(C)(C)C3	-14.4	-1.2	-9.5	8.1*	-1.6
N#Cc1cc(-c2ccccc2)cnc1Cl	0.9	-2.0	36.8*	-1.2	.
COCCN(CC(=O)Oc1ccccc1P(=O)(OC)OC)Cc1ccccc1	-15.3	-2.4	.	-3.8	-7.7
COc1ccc(Nc2cc(C)nc3c(C)cccc23)cc1OC	8.3	-1.9	10.9	10.2*	46.8
CCCn1c2ccccc2c2nnc(SCCN3CCOCC3)nc21	-17.6	-2.7	-7.1	6.0	4.1
O=C(C[C@@H]1C=C[C@H](NC(=O)C2CCOCC2)[C@@H](CO)O1)NCC1CC1	.	.	.	.	-9.5
O=C1C(=O)N(Cc2ccncc2)C(c2ccccc2F)/C1=C(\O)c1ccc2c(c1)OCCO2 (stereo not given)	-45.2	-4.1	-6.1	10.8*	10.7
CCOc1cc(C(N)=O)cc(OCC)c1OCC	-0.9	-2.1	-2.2	0.8	-7.1
Cc1ccc(S(=O)(=O)N(C)C[C@H]2Oc3ccc(NC(=O)C4CCCCC4)cc3C(=O)N([C@@H](C)CO)C[C@H]2C)cc1	.	.	.	.	0.7
O=C1C2CC=C(Cl)CC2C(=O)N1CCc1ccccc1 (stereo not given)	-9.9	6.9*	-12.5	-1.2	-18.6
O=[N+]([O-])c1ccccc1/C=C/C=N/n1c(-c2ccco2)n[nH]c1=S	-12.7	-2.1	4.3	9.8*	.
COc1ccc(S(=O)(=O)N(C)C[C@@H]2Oc3c(NC(=O)c4cnccn4)cccc3C(=O)N([C@H](C)CO)C[C@@H]2C)cc1	.	.	.	.	1.0
CCC(=O)N[C@@H]1C=C[C@H](CC(=O)NCc2ccccc2OC)O[C@@H]1CO	.	.	.	.	-1.3
N=c1c(C(=O)NC2CCCCC2)cc2c(=O)n3ccccc3nc2n1Cc1ccc(F)cc1	9.5	0.4	-10.2	9.9*	-3.7
CO[C@@H]1CN(C)C(=O)c2cc(NC(=O)Nc3ccc(Cl)cc3)ccc2OC[C@@H](C)N(C(=O)Nc2c(C)noc2C)C[C@@H]1C	.	.	.	.	17.9
COCC(=O)Nc1ccc2c(c1)OC[C@H](C)N(C(=O)c1cccnc1)C[C@H](C)[C@@H](OC)CN(C)C2=O	.	.	.	.	-5.0
COc1ccccc1S(=O)(=O)Nc1ccc2c(c1)OC[C@H](C)NC[C@@H](C)[C@@H](OC)CN(C)C2=O	.	.	.	.	-0.6
CCCCCc1ccc(OCCCC[n+]2ccc(C)cc2)c(CCCCC)c1	37.0*	-3.8	4.7	-5.0	.
Cc1ccc(NC(=S)Nc2cccc3cnccc23)cc1C	-3.2	-0.5	6.0	-0.4	4.7
COc1ccccc1CNC(=O)N1CCN(c2ccccc2)CC1	-28.8	-2.6	-11.8	-0.6	3.3
CC(=O)N(CCCN(C)C)Cc1ccccn1	0.5	-2.5	-5.1	-1.4	.
OC[C@H]1[C@@H](c2ccc(C#CC3CC3)cc2)[C@@H]2CN(CCC(F)(F)F)CCCCN12	.	.	.	.	1.4
O=c1oc2ccccc2c2c1cnc1ccccc12	.	.	-10.7	.	22.9

Source: PubChem BioAssay
